# Source: PubChem BioAssay (The Scripps Research Institute Molecular Screening Center)
# A selection: hits, their analogues and other compounds. The true share with any hit is near 2.9%.
# CHO-K1 Ca antag – M1 antagonist counterscreen hit in parental CHO-K1 cells; ATP-induced calcium, Fluo-8 fluorescence; inhibition, % at 3 µM; actives 0.6% (n = 360,000); AID 602250;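 active = inhibition above a per-plate cutoff, the plate's mean sample inhibition plus 3 SD, cut at about 24% in these data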;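 note: 0% = DMSO plus EC80 ATP and 100% = DMSO alone without ATP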
# CHO-K1 Ca ag – M1 agonist counterscreen hit in parental CHO-K1 cells; Fluo-8 calcium fluorescence; scaled to maximal ATP response, vehicle zero; actives 0.48% (n = 360,000); AID 602248; activation, % at 3 µM; in the data active = activation above about 15%;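 note: untransfected CHO-K1 host cells lacking M1 receptor as counterscreen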
# OX1R antag-1 – human HCRTR1 antagonism; AID 434989; O43613; inhibition, % at 5 µM; CHO/OX1R cells, Fluo-8 calcium fluorescence, orexin A; actives 0.43% (n = 330,000);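 active = inhibition above its plate's threshold, mean inhibition of all tested compounds on the plate plus 3 SD, cut at about 37% in these data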;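 note: 0% = orexin A challenge wells and 100% = SB-334867-A antagonist wells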
# Target sequence (O43613 whole entry, looked up): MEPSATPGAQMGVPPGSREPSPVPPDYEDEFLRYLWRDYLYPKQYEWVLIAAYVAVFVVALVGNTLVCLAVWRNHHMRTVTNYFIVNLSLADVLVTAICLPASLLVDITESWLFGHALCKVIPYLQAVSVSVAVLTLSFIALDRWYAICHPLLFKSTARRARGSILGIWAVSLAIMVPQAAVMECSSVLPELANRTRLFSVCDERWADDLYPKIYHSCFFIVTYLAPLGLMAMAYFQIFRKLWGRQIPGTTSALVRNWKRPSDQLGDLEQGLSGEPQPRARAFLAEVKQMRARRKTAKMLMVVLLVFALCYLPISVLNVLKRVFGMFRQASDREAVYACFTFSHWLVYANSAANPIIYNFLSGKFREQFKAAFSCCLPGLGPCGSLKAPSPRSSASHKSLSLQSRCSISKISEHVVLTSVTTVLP
# M1 PAM parental – M1 PAM counterscreen hit in parental CHO-K1 cells. ATP EC20, Fluo-8 calcium fluorescence; 0% at ATP EC20, 100% at ATP max. actives 0.02% (n = 360,000). activation, % at 3 µM;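 active = activation above the run cutoff, the mean activation of all test compounds plus 3 SD, cut at about 40% in these data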;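 note: peak over basal fluorescence ratio in a 140 s read after ATP addition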
# OX1R antag-2 – antagonists of human orexin 1 receptor (OX1R); O43613; OX1R-expressing cells, FRET antagonist read-out; inhibition, % at 6.6 µM; actives 1.8% (n = 330,000); in the data active = inhibition mostly above about 38%, no sharp cut-off; inactive = mostly below about 40%;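 note: 0% = agonist challenge alone and 100% = reference antagonist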
# CHO parental Ca – counter-screen for OX1R antagonists: effect in parental CHO cells. parental CHO-K1, ATP-induced calcium, Fluo-8 fluorescence. AID 463079. actives 0.63% (n = 330,000). inhibition, % at 5.6 µM;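 active = inhibition above that plate's mean sample inhibition plus 3 SD, cut at about 26% in these data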;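 note: 0% = ATP-challenged DMSO wells and 100% = DMSO wells without ATP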
#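 Test system: untransfected parental CHO cell line. Compound: one dose, 5.6 µM nominal. Detection: intracellular calcium via Fluo-8 no-wash fluorescent dye. Measure: % inhibition. Benchmarks: ATP-challenged DMSO wells low, unchallenged DMSO wells high.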
# OX1R Ca confirm – confirmation of human orexin 1 receptor antagonists; shares compounds with OX1R antag-1; CHO/OX1R cells, orexin A calcium Fluo-8 fluorescence; inhibition, % at 5 µM; actives 38% (n = 1,100); in the data active = inhibition above about 29%;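 note: 0% = agonist challenge alone and 100% = reference antagonist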
# CHO Ca counter – signal in parental CHO cells, OX1R antagonist counter-screen; shares compounds with OX1R antag-1; parental CHO-K1, ATP-induced calcium, Fluo-8 fluorescence; inhibition, % at 5.6 µM; actives 9.3% (n = 1,100); AID 492965;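 active = inhibition above a per-plate limit, the mean inhibition of that plate's test compounds plus 3 SD, cut at about 25% in these data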;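 note: 0% = ATP challenge with DMSO and 100% = DMSO without ATP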
# OX1R HTRF confirm – OX1R (human) antagonism, HTRF confirmed. shares compounds with OX1R antag-2. OX1R-expressing cells, HTRF antagonist assay. inhibition, % at 6.6 µM. actives 49% (n = 1,800). AID 492964; in the data active = inhibition above about 55%;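 note: CHO cells expressing OX1R stimulated with orexin A at about EC80; 0% = agonist challenge alone and 100% = reference antagonist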
# CHO-K1 HTRF cnt – counter-screen for OX1R antagonists: effect in parental CHO-K1 cells. HTRF counterscreen. shares compounds with OX1R antag-2. inhibition, % at 6.6 µM. actives 48% (n = 1,800); in the data active = inhibition above about 17%;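 note: 0% = agonist challenge with vehicle and 100% = vehicle alone without agonist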
# Active calls of the source: *; . = no result given.
SMILES,CHO-K1 Ca antag,CHO-K1 Ca ag,OX1R antag-1,M1 PAM parental,OX1R antag-2,CHO parental Ca,OX1R Ca confirm,CHO Ca counter,OX1R HTRF confirm,CHO-K1 HTRF cnt
CCN(C(=O)CO/N=C/c1ccc(OC)cc1OC)c1c(N)n(Cc2ccccc2)c(=O)[nH]c1=O,-13,0,69*,-1,92*,-25,67*,-9,93*,-2
Cc1cc(C)n2c(NC3CCCCC3)c(CC(C)C)nc2n1,-6,0,.,13,.,.,.,.,.,.
CCn1ncc(N(C)N)c(Cl)c1=O,2,0,-32,5,15,1,.,.,.,.
CCN(CC)c1ccc(/C=N\NC(N)=O)cc1,-5,0,32,18,17,9,1,2,.,.
COc1ccc(/C=C/c2nc(-c3ccccc3O)n[nH]2)cc1OC,-8,5,72*,27,103*,-21,67*,1,92*,14
COC(=O)c1ccccc1NC(=O)c1sc(=S)n(C)c1N,-6,0,78*,10,93*,18,97*,-11,94*,1
COc1ccc(Cl)cc1C(=O)OCC(=O)NCCNC(=O)COC(=O)c1cc(Cl)ccc1OC,0,2,28,0,59*,2,26,42*,71*,1
CC1(C)OC(=O)C(=NNc2ccccc2)C(=O)O1,4,1,4,1,52,4,.,.,.,.
CCOC(=O)c1sc(N/N=C/c2cc(Br)c(O)c(OC)c2)nc1C,10,3,-4,1,50,-21,.,.,.,.
C=CCn1c(SCc2ccccc2C#N)nnc1-c1cc(Br)ccc1O,-2,9,53*,12,53*,17,11,23,31,-2
CN(C)c1ccc(NC(=S)c2ccc3ccccc3n2)cc1,-15,2,58*,17,93*,0,29,14,85*,9
Cc1nc2ccc(-c3nc4ccccc4o3)cc2[nH]1,-9,1,50*,19,105*,-6,33*,-2,94*,1
CCN(Cc1ccccc1)C(=O)CCS(=O)(=O)c1cc2c(cc1Cl)NC(=O)CO2,-9,1,-17,20,9,-6,.,.,.,.
COc1ccc(C)cc1NC(=O)CSc1nnc(COc2ccccc2)n1Cc1ccco1,-6,2,43,16,23,14,-17,-14,.,.
COc1ccc(Cl)cc1NC(=O)CN1CCN(Cc2ccccc2)CC1,-4,3,-39,11,1,-31,.,.,.,.
Cc1c2ccccc2nc2c(F)c(N(C)C)c(F)c(F)c12,7,3,50*,2,82*,5,71*,16,93*,12
Cc1cnc(NC(=O)c2cc3c(C)nn(-c4ccccc4)c3s2)s1,4,0,77*,2,56*,-27,73*,-8,93*,12
Cn1ncc([N+](=O)[O-])c1C(=O)N/N=C/c1ccc(F)cc1,-5,0,-4,12,43,-5,.,.,.,.
Cc1ccc(C)c(OCCC(=O)NNC(=O)c2ccccc2)c1,-3,1,18,-1,14,8,-4,-3,.,.
O=C(Nc1cccc(Cl)c1)Nc1ccnc(-c2cccnc2)n1,7,12,41*,14,67*,6,28,1,69*,7
O=C(CCNC(=O)c1ccco1)NCCN1C(=O)S/C(=C\c2ccc(F)cc2)C1=O,5,12,45*,2,47*,-12,19,3,90*,24*
CC(C)N(Cc1ccccc1)C(=O)CN1C(=O)NC(Cc2ccccc2)(c2ccccc2)C1=O (stereo not drawn),-14,1,28,11,81*,-17,42*,-14,87*,-15
COc1cc(OC)c(NC(=O)c2ccccc2F)cc1Cl,-12,1,30,19,89*,-7,35*,-9,82*,9
COCCN1C(=O)C(=O)/C(=C(/O)c2ccc(S(=O)(=O)N3CCOCC3)cc2)C1c1cccc([N+](=O)[O-])c1 (stereo not drawn),-4,0,4,13,25,0,.,.,.,.
Cc1c(C(=O)OC(C)C(=O)N(C)Cc2ccccc2)oc2ccccc12 (stereo not drawn),-17,4,53*,9,86*,-19,53*,-10,88*,4
SMILES,CHO-K1 Ca antag,CHO-K1 Ca ag,OX1R antag-1,M1 PAM parental,OX1R antag-2,CHO parental Ca,OX1R Ca confirm,CHO Ca counter,OX1R HTRF confirm,CHO-K1 HTRF cnt
CCc1sc(C(=O)Nc2nc(-c3ccccn3)cs2)cc1C,-6,0,38,6,52*,-11,19,-7,32,10
COC(=O)[C@H](CC(C)C)NS(=O)(=O)N(Cc1ccccc1)[C@@H](CC(C)C)C(=O)OC,-11,-1,49,-4,48*,-27,14,-12,54,5
CCOC(=O)c1cnc2c(-c3ccccc3)c(-c3ccccc3)nn2c1C,-22,1,-9,4,-5,-10,.,.,.,.
O=[N+]([O-])c1ccc(-c2ccc(S(=O)(=O)N3CCOCC3)cc2)cc1,0,0,-14,-1,14,-3,.,.,.,.
CC(C)(C)OC(=O)C[C@@H]1C/C=C\C[C@@H](CC(=O)N(CCO)Cc2ccccc2)C(=O)N2CCC[C@@H]2COC1=O,-3,0,-6,12,5,-23,.,.,.,.
CC(CC(=O)Nc1cccc(S(=O)(=O)N2CCCCC2)c1)c1ccccc1 (stereo not drawn),-19,7,35,11,29*,-8,3,-13,49,3
O=C1CCC(c2ccc3c(c2)CCC3)=NN1,-2,0,-19,17,10,-4,.,.,.,.
O=[N+]([O-])c1ccc(-c2cnc(SC(c3ccccc3)c3ccccc3)[nH]2)cc1,1,5,37,15,54*,17,18,12,68*,12
O=S(=O)(NCCc1ccncc1)c1ccc(F)cc1,0,0,-2,-2,5,-3,.,.,.,.
N#CC(c1ccc(F)cc1)c1ccc(C(=O)c2ccc(F)cc2)cc1 (stereo not drawn),5,1,-4,11,25,3,.,.,.,.
CCc1nnc(N2CCN(c3ncnc4c3oc3ccccc34)CC2)s1,-15,6,.,16,.,.,.,.,.,.
